According to ChEMBL document CHEMBL1275334, “5-Piperazinyl-3-sulfonylindazoles as potent and selective 5-hydroxytryptamine-6 antagonists” (J Med Chem, 2010):
pIC50, pKi: −log10 of the molar value. Active and inactive are the calls of the source. The calls are words filed in the database; no cut-off is given here.

What was measured:
[1] = molecular target: T1, 5-hydroxytryptamine receptor 6 (Homo sapiens, UniProt P50406); assay: Displacement of [3H]LSD from human cloned 5HT6 receptor expressed in human HeLa cells; format: cell-based
Outline: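 Radioligand displacement of [3H]LSD from cloned human 5-HT6 receptor stably expressed in HeLa cells. All test substances were used as HCl salts. Ki was determined in triplicate.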

[2] = molecular target: T1, 5-hydroxytryptamine receptor 6; assay: Antagonist activity at human cloned 5HT6 receptor expressed in human HeLa cells by cyclase assay relative to control; format: functional, cell-based
[3] = molecular target: T2, 5-hydroxytryptamine receptor 2C (Homo sapiens, UniProt P28335); assay: Displacement of [3H]LSD from human cloned 5HT2C receptor expressed in human HeLa cells; format: cell-based
T2 sequence (P28335 whole entry): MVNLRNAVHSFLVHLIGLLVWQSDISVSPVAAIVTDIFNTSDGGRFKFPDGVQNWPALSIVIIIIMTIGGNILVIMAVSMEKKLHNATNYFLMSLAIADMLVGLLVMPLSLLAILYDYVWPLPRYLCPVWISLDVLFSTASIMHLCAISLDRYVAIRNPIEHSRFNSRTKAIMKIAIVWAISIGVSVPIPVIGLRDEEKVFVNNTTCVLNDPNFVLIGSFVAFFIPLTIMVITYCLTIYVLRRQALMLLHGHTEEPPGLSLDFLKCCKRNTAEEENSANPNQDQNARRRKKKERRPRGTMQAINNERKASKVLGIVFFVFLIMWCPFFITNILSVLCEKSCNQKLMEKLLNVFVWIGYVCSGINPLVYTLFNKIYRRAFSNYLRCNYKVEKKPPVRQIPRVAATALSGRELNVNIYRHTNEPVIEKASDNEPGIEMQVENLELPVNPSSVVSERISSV

[4] = molecular target: 5-hydroxytryptamine receptor 1D (Homo sapiens, UniProt P28221); assay: Displacement of [3H]LSD from human cloned 5HT1D receptor expressed in human HeLa cells; format: cell-based
[5] = Oral bioavailability in rat at 10 mg/kg; format: ADME, organism-based; settings: in vivo
[6] = molecular target: T3, Alpha-2A adrenergic receptor (Homo sapiens, UniProt P08913); assay: Displacement of [3H]LSD from human cloned alpha2A adrenergic receptor expressed in human HeLa cells; format: cell-based
T3 sequence (P08913 whole entry): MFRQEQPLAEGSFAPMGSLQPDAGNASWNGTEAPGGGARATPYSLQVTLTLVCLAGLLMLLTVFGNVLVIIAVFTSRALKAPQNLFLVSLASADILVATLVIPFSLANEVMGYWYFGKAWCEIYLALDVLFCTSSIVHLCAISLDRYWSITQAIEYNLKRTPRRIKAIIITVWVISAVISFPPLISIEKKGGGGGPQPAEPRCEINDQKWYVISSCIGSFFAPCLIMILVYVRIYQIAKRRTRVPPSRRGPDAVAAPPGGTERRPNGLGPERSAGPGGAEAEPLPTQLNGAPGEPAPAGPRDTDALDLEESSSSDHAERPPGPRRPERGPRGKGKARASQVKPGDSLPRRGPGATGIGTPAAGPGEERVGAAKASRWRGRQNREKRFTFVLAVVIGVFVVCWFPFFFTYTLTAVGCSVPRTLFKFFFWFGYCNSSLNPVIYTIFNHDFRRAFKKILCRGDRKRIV

[7] = molecular target: D(2) dopamine receptor (Homo sapiens, UniProt P14416); assay: Displacement of [3H]LSD from human cloned dopamine D2 receptor expressed in human HeLa cells; format: cell-based
[8] = molecular target: T4, 5-hydroxytryptamine receptor 2B (Homo sapiens, UniProt P41595); assay: Agonist activity at human recombinant 5HT2B receptor expressed in CHOK1 cells at 0.0001 to 10 uM by FLIPR assay; format: functional, cell-based; settings: CHO-K1
[9] = molecular target: T5, 5-hydroxytryptamine receptor 1A (Homo sapiens, UniProt P08908); assay: Displacement of [3H]LSD from human cloned 5HT1A receptor expressed in human HeLa cells; format: cell-based
T5 sequence (P08908 whole entry): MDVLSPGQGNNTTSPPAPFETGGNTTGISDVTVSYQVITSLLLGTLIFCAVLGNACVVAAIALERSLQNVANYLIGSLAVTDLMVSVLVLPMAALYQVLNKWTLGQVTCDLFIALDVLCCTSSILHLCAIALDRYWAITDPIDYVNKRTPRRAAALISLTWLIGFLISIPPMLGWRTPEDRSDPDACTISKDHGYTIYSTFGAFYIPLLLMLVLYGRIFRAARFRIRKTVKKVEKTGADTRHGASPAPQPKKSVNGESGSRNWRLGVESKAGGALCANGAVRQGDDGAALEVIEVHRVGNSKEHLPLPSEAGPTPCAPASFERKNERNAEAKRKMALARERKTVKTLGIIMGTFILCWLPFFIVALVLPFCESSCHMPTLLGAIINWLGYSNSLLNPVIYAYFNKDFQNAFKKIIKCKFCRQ

[10] = molecular target: 5-hydroxytryptamine receptor 1B (Homo sapiens, UniProt P28222); assay: Displacement of [3H]LSD from human cloned 5HT1B receptor expressed in human HeLa cells; format: cell-based
[11] = molecular target: 5-hydroxytryptamine receptor 7 (Homo sapiens, UniProt P34969); assay: Displacement of [3H]LSD from human cloned 5HT7 receptor expressed in human HeLa cells; format: cell-based
[12] = molecular target: T1, 5-hydroxytryptamine receptor 6; assay: Antagonist activity at human cloned 5HT6 receptor expressed in human HeLa cells by cyclase assay; format: functional, cell-based
[13] = molecular target: T4, 5-hydroxytryptamine receptor 2B; assay: Displacement of [3H]LSD from human cloned 5HT2B receptor expressed in human HeLa cells; format: cell-based
[14] = Ratio of drug level in brain to plasma in rat at 10 mg/kg, po; format: ADME, organism-based; design: dose 10 mg/kg, route oral; settings: read-out: BPR

T1 sequence (P50406 whole entry): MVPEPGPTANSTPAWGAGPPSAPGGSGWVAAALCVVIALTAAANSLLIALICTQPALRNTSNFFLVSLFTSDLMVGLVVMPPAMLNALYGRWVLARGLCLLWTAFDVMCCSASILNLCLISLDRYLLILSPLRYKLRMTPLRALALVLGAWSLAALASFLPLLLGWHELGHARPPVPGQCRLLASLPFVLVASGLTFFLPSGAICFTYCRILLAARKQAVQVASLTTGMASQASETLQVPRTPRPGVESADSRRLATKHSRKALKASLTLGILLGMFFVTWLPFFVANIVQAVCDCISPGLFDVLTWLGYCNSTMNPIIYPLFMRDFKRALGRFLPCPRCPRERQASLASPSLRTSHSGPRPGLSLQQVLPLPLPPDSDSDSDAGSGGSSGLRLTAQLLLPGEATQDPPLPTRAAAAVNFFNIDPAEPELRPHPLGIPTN
5-hydroxytryptamine receptor 7, sequence (P34969 whole entry): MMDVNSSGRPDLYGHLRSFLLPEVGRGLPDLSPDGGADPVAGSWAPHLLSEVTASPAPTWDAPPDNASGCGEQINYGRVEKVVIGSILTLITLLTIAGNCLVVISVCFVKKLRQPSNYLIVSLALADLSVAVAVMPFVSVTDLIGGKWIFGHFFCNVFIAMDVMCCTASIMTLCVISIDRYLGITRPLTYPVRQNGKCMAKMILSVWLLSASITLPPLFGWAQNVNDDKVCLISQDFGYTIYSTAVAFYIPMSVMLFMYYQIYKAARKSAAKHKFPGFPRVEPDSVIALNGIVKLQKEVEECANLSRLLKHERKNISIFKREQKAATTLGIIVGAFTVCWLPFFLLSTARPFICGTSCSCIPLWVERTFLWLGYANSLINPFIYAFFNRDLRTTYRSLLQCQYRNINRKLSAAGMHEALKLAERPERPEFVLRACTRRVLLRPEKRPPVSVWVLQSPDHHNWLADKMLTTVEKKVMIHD
5-hydroxytryptamine receptor 1B, sequence (P28222 whole entry): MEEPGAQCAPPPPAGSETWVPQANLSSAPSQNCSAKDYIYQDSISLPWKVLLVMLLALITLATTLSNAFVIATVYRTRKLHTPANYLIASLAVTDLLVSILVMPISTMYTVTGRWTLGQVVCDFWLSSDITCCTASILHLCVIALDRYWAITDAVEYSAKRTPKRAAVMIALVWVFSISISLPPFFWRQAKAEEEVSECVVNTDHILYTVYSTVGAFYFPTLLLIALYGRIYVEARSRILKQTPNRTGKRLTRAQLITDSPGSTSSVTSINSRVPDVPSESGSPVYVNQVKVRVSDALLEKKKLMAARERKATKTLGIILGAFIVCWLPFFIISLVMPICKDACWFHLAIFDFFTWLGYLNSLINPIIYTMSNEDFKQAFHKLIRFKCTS
T4 sequence (P41595 whole entry): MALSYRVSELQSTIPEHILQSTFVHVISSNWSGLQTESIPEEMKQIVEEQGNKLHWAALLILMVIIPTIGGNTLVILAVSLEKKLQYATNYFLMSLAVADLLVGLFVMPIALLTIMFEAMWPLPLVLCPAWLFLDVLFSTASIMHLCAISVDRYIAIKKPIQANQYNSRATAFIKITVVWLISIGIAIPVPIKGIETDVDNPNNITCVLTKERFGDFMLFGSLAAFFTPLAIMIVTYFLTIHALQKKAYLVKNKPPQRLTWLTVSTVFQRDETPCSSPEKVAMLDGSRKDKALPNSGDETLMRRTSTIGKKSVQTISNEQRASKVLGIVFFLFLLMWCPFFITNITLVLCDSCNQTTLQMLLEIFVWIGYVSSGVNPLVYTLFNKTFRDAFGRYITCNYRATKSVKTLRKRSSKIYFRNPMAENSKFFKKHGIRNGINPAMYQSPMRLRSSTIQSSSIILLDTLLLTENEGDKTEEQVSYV
D(2) dopamine receptor, sequence (P14416 whole entry): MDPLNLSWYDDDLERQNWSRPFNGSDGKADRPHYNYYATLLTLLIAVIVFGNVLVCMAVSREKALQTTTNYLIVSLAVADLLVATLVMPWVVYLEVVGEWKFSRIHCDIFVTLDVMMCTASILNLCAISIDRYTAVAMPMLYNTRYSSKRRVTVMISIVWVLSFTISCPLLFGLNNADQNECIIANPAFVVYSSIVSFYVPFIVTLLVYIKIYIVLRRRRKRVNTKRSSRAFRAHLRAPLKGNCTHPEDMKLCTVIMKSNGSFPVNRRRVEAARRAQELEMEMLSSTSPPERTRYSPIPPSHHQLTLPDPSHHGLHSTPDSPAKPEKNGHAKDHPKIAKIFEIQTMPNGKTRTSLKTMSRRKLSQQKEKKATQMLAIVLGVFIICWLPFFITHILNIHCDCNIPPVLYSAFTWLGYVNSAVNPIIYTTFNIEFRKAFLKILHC
5-hydroxytryptamine receptor 1D, sequence (P28221 whole entry): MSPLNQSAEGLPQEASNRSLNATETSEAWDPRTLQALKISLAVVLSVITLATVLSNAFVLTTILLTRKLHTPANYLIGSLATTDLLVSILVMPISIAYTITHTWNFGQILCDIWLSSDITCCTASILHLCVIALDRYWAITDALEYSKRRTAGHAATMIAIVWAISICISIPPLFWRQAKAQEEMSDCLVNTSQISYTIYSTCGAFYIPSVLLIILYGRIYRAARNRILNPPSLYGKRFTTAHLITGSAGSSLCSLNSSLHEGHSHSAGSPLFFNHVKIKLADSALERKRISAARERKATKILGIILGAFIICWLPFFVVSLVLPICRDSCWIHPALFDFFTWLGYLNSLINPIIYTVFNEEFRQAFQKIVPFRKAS

Row | Compound | pKi [1] | Imax [2] [%] | pIC50 [12] | also measured
1 | O=S(=O)(c1cccc2ccccc12)c1n[nH]c2cc(N3CCNCC3)ccc12 | 7.66 | – | – | –
2 | Cc1ccc(S(=O)(=O)c2n[nH]c3cccc(N4CCNCC4)c23)cc1 | 6.87 | – | – | –
3 | O=S(=O)(c1cccc2ccccc12)c1n[nH]c2cccc(N3CCNCC3)c12 | 7.32 | – | – | –
4 | CCn1nc(S(=O)(=O)c2cccc3ccccc23)c2cc(N3CCNCC3)ccc21 | – | 100 | – | –
5 | CC(C)Cn1nc(S(=O)(=O)c2cccc3ccccc23)c2cc(N3CCN(C)CC3)ccc21 | 8.85 | 100 | – | –
6 | CN1CCN(c2ccc3[nH]nc(S(=O)(=O)c4cccc5ccccc45)c3c2)CC1 | 8.80 | 100 | 8.10 | pKi [3]: < 5.30; pKi [4]: < 5.30; bioavailability [5]: 5%; pKi [6]: < 5.30; pKi [7]: 6.48; Activity [8]: inactive; pKi [9]: < 5.30; pKi [10]: < 5.30; pKi [11]: 6.24; pKi [13]: 6.22
7 | COc1ccc(S(=O)(=O)c2n[nH]c3ccc(N4CCN(C)CC4)cc23)cc1 | – | 100 | 6.26 | –
8 | Cn1nc(S(=O)(=O)c2ccccc2)c2cc(N3CCNCC3)ccc21 | 8.49 | 100 | – | –
9 | CN1CCN(c2ccc3c(c2)c(S(=O)(=O)c2cccc4ccccc24)nn3C)CC1 | 8.77 | 100 | – | –
10 | O=S(=O)(c1cccc(F)c1)c1n[nH]c2cccc(N3CCNCC3)c12 | 6.87 | – | – | –
11 | CN1CCN(c2ccc3[nH]nc(S(=O)(=O)c4cccc(Cl)c4)c3c2)CC1 | 9.00 | 100 | 7.21 | –
12 | Cc1ccc(S(=O)(=O)c2n[nH]c3ccc(N4CCN(C)CC4)cc23)cc1 | 8.31 | 100 | 6.95 | –
13 | CC(C)n1nc(S(=O)(=O)c2cccc3ccccc23)c2cc(N3CCN(C)CC3)ccc21 | 8.74 | 98 | – | –
14 | O=S(=O)(c1cccc2ccccc12)c1nn(Cc2ccccc2)c2ccc(N3CCNCC3)cc12 | – | 100 | – | pKi [3]: 5.97; pKi [4]: < 5.30; bioavailability [5]: > 50%; Kp [14]: > 0.5; pKi [6]: < 5.30; pKi [7]: 6.22; Activity [8]: inactive; pKi [9]: < 5.30; pKi [10]: < 5.30; pKi [11]: < 5.30; pKi [13]: 6.85
15 | CN1CCN(c2ccc3c(c2)c(S(=O)(=O)c2cccc4ccccc24)nn3Cc2ccccc2)CC1 | – | 100 | – | –
16 | CCCn1nc(S(=O)(=O)c2cccc3ccccc23)c2cc(N3CCNCC3)ccc21 | – | – | 8.66 | –
17 | Cc1cccc(S(=O)(=O)c2n[nH]c3ccc(N4CCN(C)CC4)cc23)c1 | 9.05 | 100 | 7.42 | –
18 | CCn1nc(S(=O)(=O)c2cccc3ccccc23)c2cc(N3CCN(C)CC3)ccc21 | 8.77 | 100 | – | –
19 | CN1CCN(c2ccc3[nH]nc(S(=O)(=O)c4ccccc4Cl)c3c2)CC1 | – | 100 | 7.00 | –
20 | O=S(=O)(c1ccc(C(F)(F)F)cc1)c1n[nH]c2cc(N3CCNCC3)ccc12 | 6.68 | – | – | –

Row | Compound | pKi [1] | Imax [2] [%] | pIC50 [12] | also measured
21 | CC(C)Cn1nc(S(=O)(=O)c2cccc3ccccc23)c2cc(N3CCNCC3)ccc21 | – | 100 | – | pKi [3]: 5.73; pKi [4]: < 5.30; pKi [6]: < 5.30; pKi [7]: 5.72; Activity [8]: inactive; pKi [9]: < 5.30; pKi [10]: < 5.30; pKi [11]: < 5.30; pKi [13]: 6.55
22 | CN1CCN(c2ccc3[nH]nc(S(=O)(=O)c4ccccc4)c3c2)CC1 | 8.72 | 99 | 8.06 | pKi [3]: 5.51; pKi [4]: < 5.30; pKi [6]: < 5.30; pKi [7]: 6.45; Activity [8]: inactive; pKi [9]: < 5.30; pKi [10]: < 5.30; pKi [11]: 6.12; pKi [13]: 6.01
23 | CN1CCN(c2ccc3[nH]nc(S(=O)(=O)c4ccc(Cl)cc4)c3c2)CC1 | 8.09 | 100 | 6.97 | –
24 | O=S(=O)(c1cccc(F)c1)c1n[nH]c2cc(N3CCNCC3)ccc12 | 7.96 | – | – | –
25 | CN1CCN(c2cccc3c(S(=O)(=O)c4cccc5ccccc45)n[nH]c23)CC1 | 8.34 | 100 | 7.77 | –
26 | CN1CCN(c2ccc3[nH]nc(S(=O)(=O)c4c(Cl)cccc4Cl)c3c2)CC1 | 8.59 | 100 | 7.40 | –
27 | O=S(=O)(c1ccc(Cl)cc1)c1n[nH]c2cc(N3CCNCC3)ccc12 | 6.96 | – | – | –
28 | COc1ccc(S(=O)(=O)c2n[nH]c3cccc(N4CCNCC4)c23)cc1 | 7.06 | – | – | –
29 | CN1CCN(c2ccc3[nH]nc(S(=O)(=O)c4cccs4)c3c2)CC1 | 8.11 | 96 | 6.48 | –
30 | CN1CCN(c2ccc3[nH]nc(S(=O)(=O)c4ccc(F)cc4)c3c2)CC1 | 8.28 | 98 | 6.33 | –
31 | COc1cccc(S(=O)(=O)c2n[nH]c3ccc(N4CCN(C)CC4)cc23)c1 | 8.96 | 100 | 7.24 | –
32 | COc1ccc(S(=O)(=O)c2n[nH]c3cc(N4CCNCC4)ccc23)cc1 | 6.91 | – | – | –
33 | O=S(=O)(c1ccc(Cl)cc1)c1n[nH]c2cccc(N3CCNCC3)c12 | 6.90 | – | – | –
34 | CCn1nc(S(=O)(=O)c2ccccc2)c2cc(N3CCNCC3)ccc21 | 8.54 | 100 | – | –
35 | Cc1ccc(S(=O)(=O)c2n[nH]c3cc(N4CCNCC4)ccc23)cc1 | 7.57 | – | – | –
36 | CN1CCN(c2ccc3[nH]nc(S(=O)(=O)c4cccc(F)c4)c3c2)CC1 | 8.77 | 99 | 6.88 | –
37 | CC(C)n1nc(S(=O)(=O)c2cccc3ccccc23)c2cc(N3CCNCC3)ccc21 | 8.54 | 100 | – | pKi [3]: 5.97; pKi [4]: < 5.30; pKi [6]: < 5.30; pKi [7]: 5.69; Activity [8]: inactive; pKi [9]: < 5.30; pKi [10]: < 5.30; pKi [11]: < 5.30; pKi [13]: 7.02
38 | CCCn1nc(S(=O)(=O)c2cccc3ccccc23)c2cc(N3CCN(C)CC3)ccc21 | 8.74 | 100 | – | –
39 | Cn1nc(S(=O)(=O)c2cccc3ccccc23)c2cc(N3CCNCC3)ccc21 | – | 99 | – | pKi [3]: 5.44; pKi [4]: 5.56; pKi [6]: < 5.30; pKi [7]: 5.65; Activity [8]: inactive; pKi [9]: 5.75; pKi [10]: 5.44; pKi [11]: < 5.30; pKi [13]: 7.06
40 | CN1CCN(c2ccc3[nH]nc(S(=O)(=O)c4ccccc4F)c3c2)CC1 | 8.26 | 100 | 7.27 | –
